According to ChEMBL document CHEMBL1143879, “Identification of novel series of human CCR1 antagonists” (Bioorg Med Chem Lett, 2008):
pIC50: −log10 of the molar value.

Experiments:
[1] = molecular target: T1, C-C chemokine receptor type 1 (Homo sapiens, UniProt P32246); experiment: Displacement of [125I]MIP1-alpha from human CCR1 receptor expressed in THP1 cells; format: cell-based, THP-1
T1 sequence (P32246 whole entry): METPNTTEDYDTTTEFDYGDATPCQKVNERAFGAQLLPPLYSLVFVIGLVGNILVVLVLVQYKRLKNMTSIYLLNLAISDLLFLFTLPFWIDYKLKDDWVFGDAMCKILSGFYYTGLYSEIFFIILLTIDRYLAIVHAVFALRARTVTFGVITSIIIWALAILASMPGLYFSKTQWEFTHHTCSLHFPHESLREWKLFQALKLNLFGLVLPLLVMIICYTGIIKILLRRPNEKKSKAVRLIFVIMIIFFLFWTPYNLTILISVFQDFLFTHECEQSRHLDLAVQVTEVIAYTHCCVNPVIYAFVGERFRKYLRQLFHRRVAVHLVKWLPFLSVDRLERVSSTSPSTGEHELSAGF
How it was run: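 THP-1 cells expressing CCR1, washed in PBS, at 5 × 10⁶/ml with compound or vehicle and 50 pM human [¹²⁵I]MIP-1α. Binding buffer: 50 mM Hepes pH 7.4, 5 mM MgCl₂, 1 mM CaCl₂, 0.5% BSA. Incubated 90 min at room temperature, then filtered on PEI-coated glass fibre and washed with buffer plus 0.5 M NaCl. Bound counts by scintillation. IC50, mean of triplicates in one experiment.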

[2] = molecular target: T1, C-C chemokine receptor type 1; experiment: Antagonist activity at human CCR1 receptor expressed in THP1 cells assessed as human MIP-1-alpha-stimulated intracellular calcium level by FLIPR assay; format: functional, cell-based, THP-1
How it was run: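 THP-1 cells in RPMI-1640 at 2 × 10⁶/ml, mixed 1:1 with calcium dye buffer, loaded 30 min at 37 °C with 2.5 mM probenecid. Cells spun down, resuspended in RPMI-1640 with 0.1% BSA and plated at 1.5 × 10⁵/well with or without compound. Stimulated with 5 nM human MIP-1α; intracellular Ca²⁺ change read by FLIPR. IC50, mean of at least two independent experiments.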

THP-1 = experiment: Inhibition of CCL3-induced chemotaxis in human THP1 cells after 2 hrs; format: functional, cell-based; settings: THP-1, 2 h
How it was run: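 Calcein-labelled THP-1 cells washed in RPMI-1640 and resuspended at 5 × 10⁶/ml. Preincubated 30 min at 37 °C with compound or DMSO, then placed above a 5 µm polycarbonate filter in a Boyden chamber. The lower wells held 0.5 nM human MIP-1α with or without compound. Chamber incubated 2 h at 37 °C.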

| Structure (SMILES) | pIC50 [1] | pIC50 [2] | pIC50 (THP-1) |
| --- | --- | --- | --- |
| O=S(=O)(NCCCN1CCC(O)(c2ccc(Cl)cc2)CC1)c1cccs1 | 6.80 | 7.15 |  |
| O=S(=O)(c1ccccc1Cl)N1CCC[C@H](N2CCC(O)(c3ccc(Cl)cc3)CC2)C1 | 5.72 | 5.69 |  |
| CC1(N2CCC(O)(c3ccc(Cl)cc3)CC2)CCN(S(=O)(=O)c2ccccc2Cl)CC1 | 5.29 | 5.65 |  |
| O=S(=O)(NCCCN1CCC(O)(c2ccc(Cl)cc2)CC1)c1cccc2ccccc12 | 6.17 | 6.74 |  |
| O=S(=O)(c1ccccc1Cl)N1CCC(N2CCC(O)(c3cccc(Cl)c3)CC2)CC1 | 5.15 | 5.21 |  |
| O=S(=O)(NCCCN1CCC(O)(c2ccc(Cl)cc2)CC1)c1cc(Cl)cc(Cl)c1 | 6.11 | 5.87 |  |
| N#CC1(c2ccc(Cl)cc2)CCN(C2CCN(S(=O)(=O)c3ccccc3Cl)CC2)CC1 | 6.00 |  |  |
| O=S(=O)(NCCCN1CCC(O)(c2ccc(Cl)cc2)CC1)c1ccc(F)cc1Cl | 6.44 | 7.00 |  |
| O=S(=O)(c1ccccc1Cl)N1CCC(N2CCC(O)(c3ccc(-c4ccccc4)cc3)CC2)CC1 | < 5.00 | < 5.00 |  |
| O=S(=O)(NCCCN1CCC(O)(c2ccc(Cl)cc2)CC1)c1c(Cl)cccc1Cl | 7.10 | 7.52 |  |
| O=S(=O)(c1c(F)cc(F)cc1Br)N1CCC(N2CCC(O)(c3ccc(Cl)cc3)CC2)CC1 | 5.95 | 6.48 |  |
| CC(C)(C)c1ccc(C2(O)CCN(C3CCN(S(=O)(=O)c4ccccc4Cl)CC3)CC2)cc1 | < 5.00 | < 5.00 |  |
| O=S(=O)(NCCCN1CCC(O)(c2ccc(Cl)cc2)CC1)c1ccc(F)cc1 | 6.04 | 6.68 |  |
| O=S(=O)(c1ccccc1Cl)N1CCC(N2CCC(O)(c3ccc(F)cc3)CC2)CC1 | 5.93 | 5.90 |  |
| O=S(=O)(c1ccccc1Cl)N1CCC(N2CCC(O)(c3ccc(Cl)cc3)CC2)CC1 | 6.70 | 6.89 | 6.74 |
| CC1(N2CCC(O)(c3ccc(Cl)cc3)CC2)CCN(S(=O)(=O)c2cccs2)CC1 | < 5.00 | 5.13 |  |
| O=S(=O)(NCCCN1CCC(O)(c2ccc(Cl)cc2)CC1)c1ccsc1 | 6.24 | 6.41 |  |
| O=S(=O)(NCCCN1CCC(O)(c2ccc(Cl)cc2)CC1)c1ccc(-c2ccccc2)cc1 | < 4.52 | < 4.52 |  |
| O=S(=O)(NCCCN1CCC(O)(c2ccc(Cl)cc2)CC1)c1ccc(OC(F)(F)F)cc1 | 5.05 | 5.44 |  |
| O=S(=O)(c1ccccc1Cl)N1CCC(N2CCC(O)(c3ccc(F)c(Cl)c3)CC2)CC1 | 6.29 | 6.23 |  |
| COc1ccc(C2(O)CCN(C3CCN(S(=O)(=O)c4ccccc4Cl)CC3)CC2)cc1 | < 5.00 | < 5.00 |  |
| Cc1ccccc1S(=O)(=O)N1CCC(N2CCC(O)(c3ccc(Cl)cc3)CC2)CC1 | 6.30 | 6.74 |  |

| Structure (SMILES) | pIC50 [1] | pIC50 [2] | pIC50 (THP-1) |
| --- | --- | --- | --- |
| CC1CC(N2CCC(O)(c3ccc(Cl)cc3)CC2)CCN1S(=O)(=O)c1ccccc1Cl (configuration not stated) | 6.49 | 6.55 |  |
| O=S(=O)(NCCCN1CCC(O)(c2ccc(Cl)cc2)CC1)c1ccc(Cl)cc1Cl | 6.39 | 6.44 |  |
| COc1ccc(S(=O)(=O)NCCCN2CCC(O)(c3ccc(Cl)cc3)CC2)cc1 | 5.41 | 6.08 |  |
| O=S(=O)(c1ccccc1Cl)N1CCC(N2CCC(O)(c3ccc(Br)cc3)CC2)CC1 | 6.36 | 6.74 |  |
| O=S(=O)(c1ccccc1Cl)N1CCC[C@@H](N2CCC(O)(c3ccc(Cl)cc3)CC2)C1 | 5.70 | 5.89 |  |
| O=S(=O)(NCCCN1CCC(O)(c2ccc(Cl)cc2)CC1)c1ccccc1Cl | 6.96 | 7.40 |  |
| Cc1ccccc1S(=O)(=O)NCCCN1CCC(O)(c2ccc(Cl)cc2)CC1 | 6.82 | 7.52 |  |
| Cc1cccc(Cl)c1S(=O)(=O)N1CCC(N2CCC(O)(c3ccc(Cl)cc3)CC2)CC1 | 6.43 | 6.37 |  |
| O=S(=O)(NCCCN1CCC(O)(c2ccc(Cl)cc2)CC1)c1ccc(Cl)c(Cl)c1 | 5.73 | 5.61 |  |
| O=S(=O)(NCCCN1CCC(O)(c2ccc(Cl)cc2)CC1)c1cccc(Cl)c1 | 6.42 | 7.00 |  |
| CSc1ccc(C2(O)CCN(C3CCN(S(=O)(=O)c4ccccc4Cl)CC3)CC2)cc1 | < 5.00 | 5.10 |  |
| Cc1cccc(Cl)c1S(=O)(=O)N1CCC[C@@H](N2CCC(O)(c3ccc(Cl)cc3)CC2)C1 | 6.41 | 6.57 |  |
| CC1CC(N2CCC(O)(c3ccc(Cl)cc3)CC2)CCN1S(=O)(=O)c1ccccc1Br (configuration not stated) | 6.66 | 6.92 |  |
| O=S(=O)(NCCCN1CCC(O)(c2ccc(Cl)cc2)CC1)c1ccccc1-c1ccccc1 | 6.22 | 7.08 | 6.82 |
| O=S(=O)(NCCCN1CCC(O)(c2ccc(Cl)cc2)CC1)c1ccccc1OC(F)(F)F | 6.46 | 6.72 |  |
| O=S(=O)(c1ccccc1Br)N1CCC[C@H](N2CCC(O)(c3ccc(Cl)cc3)CC2)C1 | 6.34 | 5.89 |  |
| O=S(=O)(NCCCN1CCC(O)(c2ccc(Cl)cc2)CC1)c1ccccc1Br | 6.85 | 6.77 |  |
| Cc1cccc(Cl)c1S(=O)(=O)NCCCN1CCC(O)(c2ccc(Cl)cc2)CC1 | 7.05 | 7.40 |  |
| Cc1cccc(Cl)c1S(=O)(=O)N1CCC[C@H](N2CCC(O)(c3ccc(Cl)cc3)CC2)C1 | 6.37 | 6.32 |  |
| O=S(=O)(NCCCN1CCC(O)(c2ccc(Cl)cc2)CC1)c1ccc(Cl)cc1 | 6.10 | 6.43 |  |
| O=S(=O)(NCCCN1CCC(O)(c2ccc(Cl)cc2)CC1)c1ccccc1 | 6.52 | 7.05 |  |
| N#CC1(c2ccc(Cl)cc2)CCN(CCCNS(=O)(=O)c2ccccc2Cl)CC1 | 6.22 |  |  |

| Structure (SMILES) | pIC50 [1] | pIC50 [2] | pIC50 (THP-1) |
| --- | --- | --- | --- |
| O=S(=O)(c1ccc(Cl)c(Cl)c1Cl)N1CCC(N2CCC(O)(c3ccc(Cl)cc3)CC2)CC1 | 5.44 | 6.17 |  |
| O=S(=O)(NCCCN1CCC(O)(c2ccc(Cl)cc2)CC1)c1cccc(Cl)c1Cl | 6.29 | 6.46 |  |
| Cc1cccc(Cl)c1S(=O)(=O)N1CCC(N2CCC(O)(c3ccc(Cl)cc3)C2)CC1 (configuration not stated) | < 4.52 | < 5.00 |  |
| O=S(=O)(c1ccccc1Cl)N1CCC(N2CCC(O)(c3ccc(Cl)c(Cl)c3)CC2)CC1 | 6.05 | 6.74 |  |
| O=C(NCCCN1CCC(O)(c2ccc(Cl)cc2)CC1)c1ccc2ccccc2c1 | 5.23 | 5.78 |  |
| O=S(=O)(c1ccccc1Cl)N1CCC(N2CCC(O)(c3cc(F)c(F)c(F)c3)CC2)CC1 | 5.88 | 5.59 |  |
| O=S(=O)(c1c(Cl)cccc1Cl)N1CCC(N2CCC(O)(c3ccc(Cl)cc3)CC2)CC1 | 6.38 | 6.38 |  |
| Cc1cccc(Cl)c1S(=O)(=O)N1CCC(C)(N2CCC(O)(c3ccc(Cl)cc3)CC2)CC1 | 5.45 | 5.65 |  |
| CC1(N2CCC(O)(c3ccc(Cl)cc3)CC2)CCN(S(=O)(=O)c2c(Cl)cccc2Cl)CC1 | 5.38 | 5.33 |  |
| O=S(=O)(NCCCN1CCC(O)(c2ccc(Cl)cc2)CC1)c1ccccc1F | 6.24 | 7.10 |  |
| O=S(=O)(NCCCN1CCC(O)(c2ccc(Cl)cc2)CC1)c1ccc2ccccc2c1 | 5.94 | 6.28 |  |
| O=S(=O)(c1cccs1)N1CCC(N2CCC(O)(c3ccc(Cl)cc3)CC2)CC1 | 6.01 | 5.99 |  |
| Cc1ccc(S(=O)(=O)NCCCN2CCC(O)(c3ccc(Cl)cc3)CC2)cc1 | 6.37 | 6.92 |  |
| O=S(=O)(c1ccccc1Cl)N1CCC(N2CCC(O)(c3ccc(Cl)cc3)C2)CC1 (configuration not stated) | < 4.52 | < 5.00 |  |
| O=S(=O)(c1ccccc1Cl)N1CCC(N2CCCC(O)(c3ccc(Cl)cc3)CC2)CC1 (configuration not stated) | 6.40 | 6.89 |  |
| O=S(=O)(c1ccccc1Br)N1CCC[C@@H](N2CCC(O)(c3ccc(Cl)cc3)CC2)C1 | 5.85 | 5.85 |  |
| O=S(=O)(c1ccccc1Cl)N1CCC(N2CCC(O)(c3ccc(Cl)c(F)c3)CC2)CC1 | 6.37 | 6.21 |  |
| O=S(=O)(NCCCN1CCC(O)(c2ccc(Cl)cc2)CC1)c1ccccc1-c1ccsc1 | 6.46 | 6.96 |  |
| O=S(=O)(c1ccccc1Cl)N1CCC(N2CCC(O)(c3ccc(Oc4ccccc4)cc3)CC2)CC1 | < 5.00 | < 5.00 |  |
| O=S(=O)(NCCCN1CCC(O)(c2ccc(Cl)cc2)CC1)c1cc(Cl)ccc1Cl | 6.27 | 6.55 |  |
| O=S(=O)(NCCCN1CCC(O)(c2ccc(Cl)cc2)CC1)c1ccc(C(F)(F)F)cc1 | 5.03 | 5.66 |  |
| O=S(=O)(NCCCN1CCC(O)(c2ccc(Cl)cc2)CC1)c1ccccc1C(F)(F)F | 6.60 | 7.30 |  |
